An excerpt weighted towards active compounds, which were near 4.9% of everything screened.
STAT3 blocker: STAT3 signaling inhibition | U3A cells, IL-6 STAT3-luciferase reporter, luminescence; host cell line lacks STAT1 | inhibition, % at 5.5 µM | actives 0.89% (n = 190,000) | AID 862;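 active = inhibition above the mean inhibition across all screened compounds plus 3 SD, cut at about 44% in these data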;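 also: 0% = DMSO only wells and 100% = 100 µM nifuroxazide control wells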
STAT3 act: increases IL-6 driven STAT3 reporter signal. AID 871. actives 0.91% (n = 190,000). U3A cells, IL-6 STAT3-luciferase reporter, luminescence; 100% = signal with IL-6 EC80 alone. activation (% of control), % at 5.6 µM;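 active = activation above the screen-wide mean of compound activation plus 3 SD, cut at about 130% in these data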;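 also: 0% = background luminescence of wells with medium and substrate only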
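Material: STAT3-luciferase reporter U3A cells. Controls: IL-6-treated wells, 100% activation. Read-out: % activation versus median of IL-6-stimulated wells. Probe or stimulus: IL-6 stimulus at 33 ng/mL final. Timing: compound 1 h, then IL-6 6 h at 37 °C. Signal: reporter luminescence signal.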
STAT1 activator: STAT1 signaling activation; NIH 3T3 STAT1-luciferase reporter, IFN-gamma, luminescence; 100% = IFN-gamma alone, no compound; activation (% of control), % at 5.5 µM; actives 2.6% (n = 200,000);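 active = activation above the screen-wide mean activation plus 3 SD, cut at about 130% in these data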;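 also: raw ratio to IFN-gamma control signal so 100% means no change and 0% no light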
NF-kB neuron act: NF-kB expression increase, human neuronal cells | fold change at 12.5 µM | actives 1.6% (n = 190,000) | NF-kB reporter expression; stronger effect = higher value | AID 1239; in the data active = fold change above about 3.3
STAT1 blocker: inhibitors of IFN-gamma induced STAT1 signaling; NIH 3T3 STAT1-luciferase reporter, luminescence; inhibition, % at 5.5 µM; actives 0.35% (n = 200,000); AID 920;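 active = inhibition above a set limit, the mean inhibition across all tested compounds plus 3 SD, cut at about 34% in these data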;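 also: 0% = IFN-gamma with DMSO and 100% = IFN-gamma with 300 µM nifuroxazide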
APP 5'UTR act: APP 5'UTR luciferase reporter activation. SH-SY5Y APP 5'UTR luciferase reporter, luminescence; zero percent = DMSO vehicle wells. activation, % at 2 µM. actives 1% (n = 190,000). AID 1276;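 active = activation above a set limit, based on mean plus 3 SD of controls, cut at about 140% in these data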
STAT1 act conf: STAT1 activation, confirmation assay. shares compounds with STAT1 activator. activation (% of control), % at 5.7 µM. NIH 3T3 STAT1-luciferase reporter, IFN-gamma potentiation, luminescence; 100% = IFN-gamma EC80 alone, no compound. AID 1262. actives 97% (n = 1,200);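 active = activation above a set limit carried over from the earlier primary STAT1 screen, cut at about 140% in these data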;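 also: simple ratio to median IFN-gamma plus DMSO wells so 0% means no light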
NFkB act STAT1ct: counter-screen for STAT1 activators: NF-kappaB activation | shares compounds with STAT1 activator | HEK293T NF-kB luciferase reporter, TNF-alpha stimulated, luminescence; 100% = TNF-alpha with vehicle only | activation (% of control), % at 5.7 µM | actives 43% (n = 1,200);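 active = activation above the mean of solvent-only control wells plus 3 SD, set per campaign, cut at about 130% in these data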;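 also: TNF-alpha given at a submaximal dose yielding about 80% of full reporter signal; values are well signal over median control so 100% means no change and 0% no light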
STAT3 act STAT1c: activates human STAT3, counter-screen to STAT1 activators; U3A cells STAT3-luciferase reporter, IL-6, luminescence; cells lack STAT1; 100 = IL-6 alone, no compound effect; actives 46% (n = 1,200); shares compounds with STAT1 activator; AID 1316; activation (% of control), % at 5.7 µM;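 active = activation above the solvent-only control well mean plus 3 SD, set per plate batch, cut at about 110% in these data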;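 also: 0% = no luminescence and 100% = median IL-6 plus DMSO wells; higher means more STAT3 reporter activation so hits are non-selective activators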
Numbers without * were called inactive; / = not tested or not shown.

SMILES	STAT3 blocker	STAT3 act	STAT1 activator	NF-kB neuron act	STAT1 blocker	APP 5'UTR act	STAT1 act conf	NFkB act STAT1ct	STAT3 act STAT1c
N/C(=N\OC(=O)c1cccc(F)c1)c1ccccc1	-6.4	115.6	165.8*	2.41	-73.1	94.2	168.8*	123.3	114.3*
COc1ccc2c(c1)Cc1sc(NC(=O)c3ccco3)nc1-2	23.5	82.6	188.9*	3.85*	-97.2	186.1*	199.0*	147.4*	104.1
COc1ccc(N/C=C2/Sc3ccccc3NC2=O)cc1	-10.3	109.7	166.2*	1.79	-71.2	104.1	169.9*	112.5	107.1
O=C(NC(=S)Nc1ccc2c(c1)OCCO2)c1cccc(Br)c1	-12.3	112.7	153.0*	4.77*	-59.4	91.4	176.5*	133.3*	118.0*
CN(c1ccc(C(=O)NCCSCc2c(F)cccc2Cl)cc1)S(C)(=O)=O	15.2	91.8	100.7	/	-0.3	14.9	/	/	/
CC(=O)Nc1ccc(NC(=O)/C=C/c2ccccc2)cc1	24.3	87.3	112.1	1.03	-14.0	32.3	/	/	/
Cc1nnc(NC(=O)CCSCCC(=O)Nc2nnc(C)s2)s1	-0.5	104.5	103.8	1.08	-7.2	8.5	/	/	/
Cc1cnc(NC(=O)COc2ccccc2)s1	25.9	81.5	166.3*	4.26*	-72.4	167.7*	179.4*	130.3	100.7
NC(=O)c1sc2nc3c(cc2c1N)CCC3	26.4	83.1	108.7	1.96	-9.7	26.6	/	/	/
O=C(NC1=NCCS1)c1sc2cc(F)ccc2c1Cl	-13.0	116.9	171.9*	4.81*	-79.3	86.2	208.6*	131.3	149.9*
O=C(NCCCn1ccnc1)c1nn2c(C(F)(F)F)cc(-c3ccc(Br)cc3)nc2c1Cl	12.3	93.0	95.0	0.41	5.7	-15.0	/	/	/
CCSc1ncc(/C=N/Nc2ccc([N+](=O)[O-])cc2)n1C	6.2	99.9	162.4*	1.8	-68.3	89.8	196.3*	149.3*	102.2
COCC(=O)Nc1ccc(OC)c(Cl)c1	6.2	99.5	93.2	1.02	5.4	-1.1	/	/	/
CCOc1ccc(N/C(C)=C\C(=O)c2ccc3c(c2)OCCO3)cc1	14.4	90.4	156.2*	3.37*	-63.4	36.0	219.9*	134.0*	105.1
Cc1nn(-c2ccccc2)c(C)c1/C=N/Nc1nc2ccccc2[nH]1	17.0	87.6	203.5*	2.88	-115.8	153.7*	288.7*	124.2	107.9
Cc1nn(-c2nnc(NC3CCCCC3)nn2)c(C)c1Br	-19.7	122.0	163.8*	2.78	-72.2	134.2	184.5*	132.8	121.7*
CN(C)CCNC(=O)c1sc2cccc(F)c2c1Cl	13.4	95.0	102.6	1.27	-4.2	-18.1	/	/	/
Clc1ccccc1OCc1nc(-c2ccccn2)no1	21.2	85.0	167.9*	6.48*	-74.4	171.2*	225.2*	120.2	103.3
Cc1cccc(OCC(=O)N(C)CCc2ccccn2)c1	-5.4	105.8	98.7	1.21	1.4	10.0	/	/	/
CCOC(=O)c1c(NC(=O)CSc2nnc(-c3c[nH]c4ccccc34)n2CCOC)sc2c1CCCCC2	-11.0	109.4	96.4	0.56	4.0	-11.5	/	/	/
CCc1c(C)[nH]c(C(=O)OCc2ccccc2)c1C	7.1	97.7	152.5*	2.45	-58.9	24.0	145.6*	118.3	91.7
